UCH37 DUB inh = inhibitors of human UCH37 deubiquitinase, primary screen, biochemical, Ub-AMC cleavage, fluorescence | AID 588478, 2011 | purified proteasome/UCH37 | 330,000 tested, 0.33% active | Ubiquitin carboxyl-terminal hydrolase isozyme L5 (Homo sapiens), Q9Y5K5 | inhibition, % (no concentration beside the values);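 active = mean inhibition over replicate wells above about 20%, limit read from the data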;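 also: 0% = compound-free wells with enzyme and 100% = wells lacking proteasome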
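Signal – fluorescence, ex 355 nm, em 460 nm · System – Proteasome-bound UCH37 · Input – 0.15 nM proteasome as dispensed · Timing – 30 min preincubation with enzyme, 25 min cleavage at room temperature · Read-out basis – percent inhibition of cleavage signal versus uninhibited and no-proteasome wells · Medium – Tris-HCl pH 7.4 with ATP-MgCl2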
PKA-R2B activ = activators of PKA-R2B holoenzyme, primary screen, biochemical, fluorescence polarization, Cy5-IP20, human; cAMP-dependent protein kinase catalytic subunit beta (Homo sapiens) + cAMP-dependent …; PKA-R2B holoenzyme dissociation; R2B truncated from residue 108, S112A mutant; 0% DMSO only, 100% 113 µM cGMP; activation, % at 11.4 µM; 340,000 tested, 0.079% active; AID 504700, 2011;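 active = activation above a cutoff set at the mean over all compounds plus 3 SD, cut at about 18% in these data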;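 also: higher means more holoenzyme dissociation and a rise in polarization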
Target sequence (P31323 whole entry, looked up, other chains not shown, the tested form may be a part): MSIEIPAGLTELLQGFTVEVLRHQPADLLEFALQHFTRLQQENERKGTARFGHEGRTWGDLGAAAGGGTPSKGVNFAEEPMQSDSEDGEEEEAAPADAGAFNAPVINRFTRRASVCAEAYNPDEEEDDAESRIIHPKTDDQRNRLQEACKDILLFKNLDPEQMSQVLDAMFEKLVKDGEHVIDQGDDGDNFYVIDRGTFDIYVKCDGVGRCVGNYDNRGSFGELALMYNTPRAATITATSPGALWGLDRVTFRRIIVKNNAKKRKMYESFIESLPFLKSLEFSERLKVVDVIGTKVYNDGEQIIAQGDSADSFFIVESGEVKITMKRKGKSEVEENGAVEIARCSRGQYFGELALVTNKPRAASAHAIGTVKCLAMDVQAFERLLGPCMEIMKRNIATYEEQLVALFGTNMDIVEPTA
Fh CTSL1 inh = Fasciola hepatica cathepsin L1 inhibitors, primary screen, counter-screen for PFM18AAP inhibitor project, biochemical, QFRET, fluorogenic peptide substrate; 300,000 tested, 0.49% active; inhibition, % at 5.96 µM; AID 1906, 2009; recombinant F. hepatica cathepsin L1, Z-Leu-Arg-MCA fluorescence;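 active = inhibition above the mean of all tested compounds plus 3 SD, set per screening campaign, cut at about 17% in these data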;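 also: 0% = plate median of test compound wells and 100% = 1 µM Z-Phe-Ala-diazomethylketone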
aDG glyco act = activators of alpha-DG glycosylation, primary screen, uHTS, Pro5-aDG cells, AlphaScreen; activation, % at 10 µM; 360,000 tested, 0.22% active; alpha-DG glycosylation AlphaScreen (IIH6); 0% Pro5, 100% B10-LARGE cell signal;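 active = activation of at least 8% versus controls, or a plate z-score of at least 8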;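 also: Pro5 are CHO cells carrying HIG-tagged alpha-DG that lacks glycosylation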
PKA-R1A act = activators of PKA-R1A holoenzyme, primary screen, biochemical, fluorescence polarization, Cy5-IP20, bovine R1A, mouse PKAc; 340,000 tested, 0.083% active; activation, % at 11.4 µM; AID 504707, 2011; cAMP-dependent protein kinase type I-alpha regulatory subunit (Bos taurus) + …; PKA-R1A dissociation; scaled: DMSO 0%, 113 µM cGMP 100%;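 active = percent activation above the mean of all tested compounds plus 3 SD, cut at about 19% in these data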;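 also: higher means more PKAc released from R1A so a rise in polarization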
R2B FP artifact = fluorescence polarization artefacts, biochemical, artefact control for PKA-R2B activator project; AID 504796, 2011; shares compounds with PKA-R2B activ; FP artifact counterscreen; activation, % at 11.4 µM; 270 tested, 6% active; in the data active = activation above about 20%;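 also: Cy5 labelled IP20 peptide probe with compound but no PKA protein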
PKA-R2B confirm = activators of PKA-R2B holoenzyme, confirmation, biochemical, fluorescence polarization, human; shares compounds with PKA-R2B activ; PKA-R2B complex, activation; activation, % at 11.4 µM; 270 tested, 9% active; AID 504797, 2011; in the data active = activation above about 19%
Target sequence (P31323 whole entry, looked up): as the sequence (P31323 whole entry, looked up, other chains not shown, the tested form may be a part) above
R1A FP artifact = FP signal interference without PKA proteins, confirmation, artefact control for PKA-R1A activator project, biochemical, fluorescence polarization, triplicate; shares compounds with PKA-R1A act; Cy5-IP20 peptide alone, fluorescence polarization artifact counterscreen; activation, % at 11.4 µM; 280 tested, 7% active;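 active = mean activation over triplicate runs exceeds the adjusted cutoff derived for the parent primary screen, cut at about 19% in these data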;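 also: no PKA protein present so any polarization rise reflects compound interference; 0% = tracer peptide mix alone and 100% = mix with added PKA catalytic subunit; higher means stronger polarization artifact and likely false positive in parent screen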
PKA-R1A act conf = activators of PKA-R1A holoenzyme, confirmation, biochemical, fluorescence polarization, Cy5-IP20, triplicate; 280 tested, 9% active; AID 504800, 2011; shares compounds with PKA-R1A act; activation, % at 11.4 µM; PKA-R1A holoenzyme dissociation;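 active = mean activation over replicate wells exceeds the adjusted hit threshold taken from the earlier primary screen, cut at about 20% in these data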;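 also: 0% = holoenzyme mix with DMSO only and 100% = cGMP-activated control wells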
UCH37 confirm = retest of human UCH37 deubiquitinase inhibitors, confirmation, biochemical, Ub-AMC cleavage rate, fluorescence; shares compounds with UCH37 DUB inh; Proteasome-bound UCH37; inhibition, % at 20 µM; 480 tested, 27% active; AID 624100, 2012;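 active = average inhibition over replicates above about 50%, so the earlier screening hit is confirmed, limit read from the data; inactive = the rest, counted as false positives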;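 also: based on cleavage rate fitted by regression over a 30 min kinetic read; 0% = proteasome plus Ub-AMC and 100% = Ub-AMC without proteasome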
An asterisk follows results filed as active; . = no result shown. In the library only some 0.94% were active in any assay of this set; here they are far more common.

SMILES	UCH37 DUB inh	PKA-R2B activ	Fh CTSL1 inh	aDG glyco act	PKA-R1A act	others
O=C1CC2OCC=C3CN4CCC56c7cc([N+](=O)[O-])ccc7N1C5C2C3CC46 (configuration not stated)	8	2	4	0	-15
CC12CC[C@H]3[C@@H](CCC4(O)C[C@H](O)CCC34C=NNC(=O)c3ccccc3F)C1(O)CCC2C1=CC(=O)OC1 (some centres not stated)	1	.	.	.	.
COC(=O)C1=C(c2cccc(C#N)c2)C[C@@H]2CC[C@H]1N2C(=O)NCCOc1ccccc1	0	0	.	0	-8
CCCCOc1ccc(CC2C(=O)N(C)C(=O)N(C)C2=O)cc1	29*	-8	-5	0	-2
OCCNc1c2c(nc3ccccc13)CCCC2	9	2	-1	1	2
CCCCc1nc2ccccc2c(=O)n1-c1ccccc1[N+](=O)[O-]	24*	0	0	0	-7
COC(=O)C1=C(c2c(C)noc2C)C[C@@H]2CC[C@H]1N2C(=O)NC(C)C	-1	-5	.	1	4
O=C(NC(C(Cl)Cl)N1CCOCC1)c1ccccc1 (configuration not stated)	-1	7	68*	0	-1
O=C(O)CC1OCC=C2CN3CCC45C6=CC(=O)C(=O)C([N+](=O)[O-])=C6NC4C1C2CC35 (configuration not stated)	97*	-3	106*	0	-4	UCH37 confirm=97*
CC(=O)C1C2c3ccccc3OC1(C)N=c1s/c(=C/c3cn(C)nc3C)c(=O)n12 (configuration not stated)	.	5	34*	0	-3
C#CCNc1ccncc1S(=O)(=O)NC(=O)NC(C)C	4	20*	-4	0	10	R2B FP artifact=2;PKA-R2B confirm=2
Cc1cccc(-n2c(O)c(/C=N/Nc3nc4c(c(=O)n(C)c(=O)n4C)n3C)c(=O)[nH]c2=S)c1	27*	1	-2	0	-5	UCH37 confirm=22
CCOc1ccc(C=C2C(=O)NC(=S)NC2=O)cc1OCC	2	-5	.	0	6
COC(=O)C1=C(c2c(C)noc2C)C[C@@H]2CC[C@H]1N2C(=O)N1CCCC1	1	-7	.	0	20*	R1A FP artifact=3;PKA-R1A act conf=3
CN1C(=O)C(Cc2ccccc2)C(=O)N(C)C1=O	.	-4	.	0	7
CC1(C)C[C@H]2C=C(C=O)[C@]3(C=O)C[C@]3(C)[C@H]2C1	.	-6	17*	0	1
CC(=Nc1ccc2c(c1)CCC2)c1c(O)n(C)c(=O)n(C)c1=O	32*	-8	0	0	-6
COC(=O)C1=C(c2ccc(Cl)c(C(F)(F)F)c2)C[C@@H]2CC[C@H]1N2C(=O)NCCO	33*	3	.	0	-2
CCc1nc2ccccc2c(=O)n1-c1ccccc1[N+](=O)[O-]	1	-11	3	0	-13
CCOC(=O)c1cc(CC)sc1N=CC1C(=O)NC(=S)NC1=O	5	.	.	.	.
O=c1[nH]c(=O)n(CCc2ccc(F)cc2)c(O)c1C=NCCCn1ccnc1	26*	-4	4	0	-3
O=C1C(=O)c2ccccc2-c2ccccc21	87*	1	110*	0	-9	UCH37 confirm=101*
Cc1cccc(N2C(=O)NC(=O)/C(=C\C=C\c3ccco3)C2=O)c1	1	-3	0	0	5
O=c1[nH]c(=O)n(CCC2=CCCCC2)c(O)c1C=NCCCn1ccnc1	3	-3	0	0	-1
O=C(NCC(c1cccnc1)N1CCOCC1)Oc1ccccc1 (configuration not stated)	4	8	2	0	0
SMILES	UCH37 DUB inh	PKA-R2B activ	Fh CTSL1 inh	aDG glyco act	PKA-R1A act	others
CCC(=Nc1ccc2c(c1)CCC2)c1c(O)n(C)c(=O)n(C)c1=O	2	2	-7	3	-9
CCOc1cc(C=C2C(=O)NC(=O)NC2=O)ccc1OS(=O)(=O)c1ccccc1	20*	8	0	0	7
CCOC(=O)c1ccccc1NC(=O)c1c(O)[nH]c(=S)[nH]c1=O	4	1	5	0	19*	R1A FP artifact=1;PKA-R1A act conf=1
CNC(=O)ON=C(C)Cc1nnn(-c2cc(C)on2)n1	1	.	.	.	.
CNc1ccc2nc3ccccc3[n+](C)c2c1	.	-4	16	2.7*	1
O=C(CSC1c2ccccc2-c2ccccc21)NN=Cc1ccccc1	3	.	.	.	.
CCN1C[C@]2(C)CC[C@H](OC)C34C2[C@H](OC(C)=O)[C@@]2(OCO[C@@]25C[C@H](OC)[C@H]2C[C@]3(O)C5[C@H]2OC)[C@@H]14	1	.	.	.	.
C[n+]1c2ccccc2nc2ccc(NCCO)cc21	19	-4	38*	0	-1
Cc1cccc(N2C(=O)NC(=O)/C(=C/c3ccc([N+](=O)[O-])o3)C2=O)c1	21*	.	4	.	.
Cc1onc(-c2c(Cl)cccc2Cl)c1C(N)=NOC(=O)N(C)C	1	.	.	.	.
COC(=O)C1C2c3ccccc3OC1(C)N=c1sc(=Cc3cn(C)nc3C)c(=O)n12 (configuration not stated)	2	.	.	.	.
COC(=O)C1C2c3ccccc3OC1(C)N=c1sc(=Cc3cnn(C)c3C)c(=O)n12 (configuration not stated)	2	.	.	.	.
